In data set [1] the target is Dipeptidyl peptidase 2 (Homo sapiens, UniProt Q9UHL4). In words: Inhibition of DPP7 (unknown origin) expressed in baculovirus expression system using Nle-Pro-AMC as substrate by continuous fluorometric assay.
Data set [2] has as its target T1, Prolyl endopeptidase FAP (Homo sapiens, UniProt Q12884).
T1 sequence (Q12884 whole entry): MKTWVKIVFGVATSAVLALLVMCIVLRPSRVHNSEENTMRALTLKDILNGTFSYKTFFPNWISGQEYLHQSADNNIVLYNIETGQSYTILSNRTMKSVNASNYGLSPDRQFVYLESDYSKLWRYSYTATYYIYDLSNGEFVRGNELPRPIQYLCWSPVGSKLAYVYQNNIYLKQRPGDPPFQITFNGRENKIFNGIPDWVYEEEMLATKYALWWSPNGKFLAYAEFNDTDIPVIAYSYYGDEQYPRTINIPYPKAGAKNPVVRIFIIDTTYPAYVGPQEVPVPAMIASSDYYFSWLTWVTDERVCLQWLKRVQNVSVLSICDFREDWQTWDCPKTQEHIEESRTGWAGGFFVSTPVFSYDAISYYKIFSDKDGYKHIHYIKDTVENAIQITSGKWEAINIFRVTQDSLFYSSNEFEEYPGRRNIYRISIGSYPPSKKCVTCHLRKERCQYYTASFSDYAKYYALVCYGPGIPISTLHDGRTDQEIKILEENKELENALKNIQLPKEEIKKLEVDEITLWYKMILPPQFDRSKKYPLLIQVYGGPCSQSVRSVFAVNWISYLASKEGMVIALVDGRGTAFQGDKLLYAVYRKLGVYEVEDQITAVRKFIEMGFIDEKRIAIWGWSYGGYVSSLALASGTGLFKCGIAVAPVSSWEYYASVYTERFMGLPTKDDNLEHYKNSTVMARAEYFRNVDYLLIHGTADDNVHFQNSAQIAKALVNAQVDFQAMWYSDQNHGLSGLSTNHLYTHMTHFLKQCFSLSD
In words: Inhibition of FAP (unknown origin) expressed in baculovirus expression system using Nle-Pro-AMC as substrate by continuous fluorometric assay.

The subject of data set [3] is Mus musculus. The experiment in a line: Reduction in fasting blood glucose level in C57BKS db/db mouse at 15 mg/kg/day, po (Rvb =23.0 +/- 1.0 mM). The data set is classed as functional.
Data set [4] deals with Mus musculus. In words: Reduction in plasma triglyceride content in C57BKS db/db mouse at 15 mg/kg/day, po (reference value: 1.01 +/- 0.09 mM). The data set is classed as functional.
For data set [5], the system named is Mus musculus. In words: Reduction in free fatty acid in C57BKS db/db mouse at 15 mg/kg/day, po (reference value: 1.46 +/- 0.10 mM). The data set is classed as functional.
The subject of data set [6] is Mus musculus. In words: Reduction in random blood glucose level in C57BKS db/db mouse at 15 mg/kg/day, po (Rvb =23.3 +/- 1.0 mM). The data set is classed as functional.
In data set [7] the test system is Mus musculus. In words: Reduction in total cholesterol content in C57BKS db/db mouse at 15 mg/kg/day, po. The data set is classed as functional, organism-based.
The target in data set [8] is Dipeptidyl peptidase 8 (Homo sapiens, UniProt Q6V1X1). In words: Inhibition of DPP8 (unknown origin) expressed in baculovirus expression system using Ala-Pro-AMC as substrate by continuous fluorometric assay.
Data set [9] addresses Dipeptidyl peptidase 9 (Homo sapiens, UniProt Q86TI2). In words: Inhibition of DPP9 (unknown origin) expressed in baculovirus expression system using Ala-Pro-AMC as substrate by continuous fluorometric assay.
Data set [10] concerns Mus musculus. In words: Reduction in glucose excursion in ICR mouse compound administered as single dose measured at 15 mins post dose by oral glucose tolerance test. The data set is classed as functional, organism-based. In outline: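 Fasted ICR mice (16 h) given a single oral dose, 5 or 15 mg/kg in 0.5% methylcellulose (10 mL/kg). Oral glucose challenge 2.5 g/kg given 30 min later. Blood glucose read at 0, 15, 30, 60, 90 and 120 min for AUC. Vehicle control included; mean ± SE, Student's t-test.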

The nature of data set [11]: Tmax in Sprague-Dawley rat at 20 mg/kg, po. The data set is classed as ADME, organism-based. More on the design: dose 20 mg/kg, route oral. The following applies: in vivo. In outline: (§1)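 SD rats dosed orally or intravenously. Blood sampled after dosing and spun to plasma. Plasma deproteinized with methanol containing internal standard, centrifuged, supernatant diluted in methanol and centrifuged again. Compound levels measured by LC/MS/MS. PK parameters were derived from these plasma concentrations.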

The nature of data set [12]: Cmax in Sprague-Dawley rat at 20 mg/kg, po. The data set is classed as ADME, organism-based. Also on record: dose 20 mg/kg, route oral. The conditions noted are these: in vivo. The method, boiled down: as §1
Data set [13] can be described thus: AUC (0 to t) in Sprague-Dawley rat at 20 mg/kg, po. The data set is classed as ADME, organism-based. Also on record: dose 20 mg/kg, route oral. The following applies: plasma. In outline: as §1
Data set [14] has as its system Rattus norvegicus. The experiment in a line: AUC (0 to infinity) in Sprague-Dawley rat at 20 mg/kg, po. The data set is classed as ADME, organism-based, Plasma. More on the design: time infinity, dose 20 mg/kg, route oral. The conditions noted are these: in vivo. In outline:
as §1

Data set [15] can be described thus: Mean residence time in Sprague-Dawley rat at 20 mg/kg, po. The data set is classed as ADME, organism-based. More on the design: dose 20 mg/kg, route oral. The following applies: in vivo. The method, boiled down: as §1
Data set [16] can be described thus: Half life in Sprague-Dawley rat at 20 mg/kg, po. Also on record: dose 20 mg/kg, route oral. The data set is classed as ADME, organism-based. The following applies: in vivo. In outline: as §1
Data set [17] relates to Rattus norvegicus. In words: Oral bioavailability in Sprague-Dawley rat at 20 mg/kg. The data set is classed as ADME, organism-based. The following applies: in vivo. The method, boiled down:
as §1

A short description of data set [18]: Tmax in Sprague-Dawley rat at 10 mg/kg, iv. The data set is classed as ADME, organism-based. Also on record: dose 10 mg/kg, route intravenous. The conditions noted are these: in vivo. In outline: as §1
Data set [19] in a line: Cmax in Sprague-Dawley rat at 10 mg/kg, iv. The data set is classed as ADME, organism-based. More on the design: dose 10 mg/kg, route intravenous. The conditions noted are these: in vivo. The method, boiled down: as §1
Data set [20] is described as follows: AUC (0 to t) in Sprague-Dawley rat at 10 mg/kg, iv. The data set is classed as ADME, organism-based. More on the design: dose 10 mg/kg, route intravenous. The conditions noted are these: plasma. In outline: as §1
Data set [21] deals with Rattus norvegicus. In words: AUC (0 to infinity) in Sprague-Dawley rat at 10 mg/kg, iv. The data set is classed as ADME, organism-based, Plasma. More on the design: time infinity, dose 10 mg/kg, route intravenous. The conditions noted are these: in vivo. In outline:
as §1

Data set [22] in a line: Mean residence time in Sprague-Dawley rat at 10 mg/kg, iv. The data set is classed as ADME, organism-based. Also on record: dose 10 mg/kg, route intravenous. The following applies: in vivo. In outline: as §1
A short description of data set [23]: Half life in Sprague-Dawley rat at 10 mg/kg, iv. The data set is classed as ADME, organism-based. More on the design: dose 10 mg/kg, route intravenous. The following applies: in vivo. In outline:
as §1

The nature of data set [24]: Apparent clearance in Sprague-Dawley rat at 10 mg/kg, iv. The data set is classed as ADME, organism-based. Also on record: dose 10 mg/kg, route intravenous. The conditions noted are these: in vivo, read-out: CL(app) (converted). The method, boiled down: as §1
The target of data set [25] is T2, Voltage-gated inwardly rectifying potassium channel KCNH2 (Homo sapiens, UniProt Q12809). The experiment in a line: Inhibition of human ERG expressed in CHO cells after 20 mins by patch clamp assay. The data set is classed as cell-based. (In general: In patch-clamp work, channel activity is measured electrically.)
Data set [26] addresses T2, Voltage-gated inwardly rectifying potassium channel KCNH2. The experiment in a line: Inhibition of human ERG expressed in CHO cells after 20 mins by thallium assay. The data set is classed as cell-based. The method, boiled down:
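CHO-hERG-ZG cells grown with 100 μg/mL G418 and 100 μg/mL hygromycin B, then seeded and incubated 16–18 h at 37 °C. Cells held in loading buffer 90 min in the dark at RT, switched to assay buffer, and exposed to compound 20 min in the dark at RT. FluxOR thallium flux read on FDSS: baseline to 10 s, stimulus buffer added at 10 s, recording to 180 s.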

The target in data set [27] is Cytochrome P450 3A4 (Homo sapiens, UniProt P08684). In words: Inhibition of CYP3A4 (unknown origin). The data set is classed as ADME.
The target in data set [28] is Cytochrome P450 2C9 (Homo sapiens, UniProt P11712). The experiment in a line: Inhibition of CYP2C9 (unknown origin). The data set is classed as ADME.

Results on seven compounds are retold here after ChEMBL document CHEMBL3351537, “Design, synthesis and biological evaluation of 4-fluoropyrrolidine-2-carbonitrile and octahydrocyclopenta[b]pyrrole-2-carbonitrile derivatives as dipeptidyl peptidase IV inhibitors” (Eur J Med Chem, 2014).

The IC50 is the concentration that gives 50% inhibition. By Tmax is commonly meant the time at which the peak concentration occurs. In general, Cmax refers to the highest concentration seen after dosing. In general, AUC(0-t) refers to the area under the concentration-time curve up to a stated or last time point. As a reminder, the AUC is the area under the concentration-time curve, a measure of exposure. The MRT is a mean duration of stay, worked out from the concentration-time curve. As a reminder, the half-life is how long it takes for the measured level to halve.

Calls of active or inactive are those of the source. No cut-off for these calls is given here.

T2 sequence (Q12809 whole entry): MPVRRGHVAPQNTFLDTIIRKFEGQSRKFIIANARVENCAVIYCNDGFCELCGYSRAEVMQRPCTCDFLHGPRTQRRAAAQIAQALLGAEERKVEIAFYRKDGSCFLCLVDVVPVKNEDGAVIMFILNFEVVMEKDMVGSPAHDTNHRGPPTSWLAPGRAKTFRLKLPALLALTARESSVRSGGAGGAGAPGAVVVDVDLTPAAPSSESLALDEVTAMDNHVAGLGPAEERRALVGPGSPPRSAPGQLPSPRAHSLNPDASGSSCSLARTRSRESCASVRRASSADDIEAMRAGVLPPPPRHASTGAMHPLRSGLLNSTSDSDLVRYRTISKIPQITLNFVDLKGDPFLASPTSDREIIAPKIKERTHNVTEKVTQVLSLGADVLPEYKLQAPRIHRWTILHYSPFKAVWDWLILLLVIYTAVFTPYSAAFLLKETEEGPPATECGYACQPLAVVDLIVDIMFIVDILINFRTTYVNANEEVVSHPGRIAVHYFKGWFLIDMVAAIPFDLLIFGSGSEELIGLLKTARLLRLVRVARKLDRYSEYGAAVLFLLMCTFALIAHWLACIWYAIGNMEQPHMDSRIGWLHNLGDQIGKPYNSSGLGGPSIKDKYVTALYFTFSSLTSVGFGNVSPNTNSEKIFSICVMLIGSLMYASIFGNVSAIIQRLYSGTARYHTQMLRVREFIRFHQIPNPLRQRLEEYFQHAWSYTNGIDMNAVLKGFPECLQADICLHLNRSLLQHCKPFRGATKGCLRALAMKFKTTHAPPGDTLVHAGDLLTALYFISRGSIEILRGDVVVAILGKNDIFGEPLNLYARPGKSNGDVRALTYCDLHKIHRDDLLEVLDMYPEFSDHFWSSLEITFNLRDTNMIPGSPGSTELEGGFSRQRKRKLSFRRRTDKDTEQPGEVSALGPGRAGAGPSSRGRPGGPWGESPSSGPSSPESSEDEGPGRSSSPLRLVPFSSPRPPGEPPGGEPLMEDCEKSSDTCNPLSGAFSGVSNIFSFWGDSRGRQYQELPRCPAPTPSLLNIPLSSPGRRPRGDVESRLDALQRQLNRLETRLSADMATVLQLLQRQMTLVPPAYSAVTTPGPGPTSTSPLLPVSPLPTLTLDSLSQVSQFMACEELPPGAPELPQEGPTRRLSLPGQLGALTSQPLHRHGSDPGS
Dipeptidyl peptidase 9, sequence (Q86TI2 whole entry): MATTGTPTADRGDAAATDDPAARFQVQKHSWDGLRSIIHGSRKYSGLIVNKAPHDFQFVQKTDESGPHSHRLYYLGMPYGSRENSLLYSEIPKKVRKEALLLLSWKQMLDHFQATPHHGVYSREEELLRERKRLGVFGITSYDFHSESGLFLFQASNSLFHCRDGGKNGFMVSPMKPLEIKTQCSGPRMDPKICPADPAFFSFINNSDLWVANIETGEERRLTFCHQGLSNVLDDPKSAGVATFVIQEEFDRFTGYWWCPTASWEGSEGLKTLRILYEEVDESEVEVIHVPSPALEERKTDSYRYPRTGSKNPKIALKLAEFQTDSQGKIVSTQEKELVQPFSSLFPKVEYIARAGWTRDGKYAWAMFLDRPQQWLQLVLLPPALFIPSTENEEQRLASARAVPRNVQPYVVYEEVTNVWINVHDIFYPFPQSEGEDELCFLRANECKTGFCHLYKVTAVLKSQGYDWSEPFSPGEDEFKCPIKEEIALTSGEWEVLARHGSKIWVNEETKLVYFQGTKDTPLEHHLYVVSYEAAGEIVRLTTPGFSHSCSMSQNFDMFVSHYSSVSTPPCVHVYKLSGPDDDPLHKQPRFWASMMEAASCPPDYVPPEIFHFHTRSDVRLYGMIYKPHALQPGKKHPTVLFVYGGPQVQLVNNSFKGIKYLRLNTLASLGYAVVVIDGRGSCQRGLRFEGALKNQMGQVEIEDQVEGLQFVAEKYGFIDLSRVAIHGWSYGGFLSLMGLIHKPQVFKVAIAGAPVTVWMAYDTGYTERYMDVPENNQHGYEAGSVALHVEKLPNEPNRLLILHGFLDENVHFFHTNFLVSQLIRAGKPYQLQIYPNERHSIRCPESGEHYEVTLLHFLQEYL
Cytochrome P450 3A4, sequence (P08684 whole entry): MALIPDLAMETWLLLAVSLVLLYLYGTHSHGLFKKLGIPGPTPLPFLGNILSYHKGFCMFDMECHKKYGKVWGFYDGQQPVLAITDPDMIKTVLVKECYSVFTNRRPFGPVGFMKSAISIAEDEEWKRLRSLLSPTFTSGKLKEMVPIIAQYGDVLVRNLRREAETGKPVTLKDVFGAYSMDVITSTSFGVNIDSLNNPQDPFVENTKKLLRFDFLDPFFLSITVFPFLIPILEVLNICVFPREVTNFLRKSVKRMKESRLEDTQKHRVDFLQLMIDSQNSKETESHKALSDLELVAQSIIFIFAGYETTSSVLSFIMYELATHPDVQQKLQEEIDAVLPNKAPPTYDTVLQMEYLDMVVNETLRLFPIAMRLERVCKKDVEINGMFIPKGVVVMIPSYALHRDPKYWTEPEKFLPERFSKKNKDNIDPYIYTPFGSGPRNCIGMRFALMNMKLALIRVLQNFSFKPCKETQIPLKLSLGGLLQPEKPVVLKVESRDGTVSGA
Cytochrome P450 2C9, sequence (P11712 whole entry): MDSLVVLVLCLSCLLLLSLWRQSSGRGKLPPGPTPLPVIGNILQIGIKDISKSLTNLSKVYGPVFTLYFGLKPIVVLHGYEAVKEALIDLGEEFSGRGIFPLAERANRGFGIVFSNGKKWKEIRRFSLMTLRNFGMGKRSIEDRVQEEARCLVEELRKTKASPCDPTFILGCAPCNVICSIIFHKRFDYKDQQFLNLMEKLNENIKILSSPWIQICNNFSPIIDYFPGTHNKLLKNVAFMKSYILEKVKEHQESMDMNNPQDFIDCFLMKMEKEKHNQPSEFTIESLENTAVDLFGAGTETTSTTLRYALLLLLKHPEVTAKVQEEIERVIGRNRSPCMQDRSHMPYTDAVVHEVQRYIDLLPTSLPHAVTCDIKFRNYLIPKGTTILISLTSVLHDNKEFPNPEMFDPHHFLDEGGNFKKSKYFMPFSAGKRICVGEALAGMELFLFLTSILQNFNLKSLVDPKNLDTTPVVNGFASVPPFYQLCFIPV
Dipeptidyl peptidase 8, sequence (Q6V1X1 whole entry): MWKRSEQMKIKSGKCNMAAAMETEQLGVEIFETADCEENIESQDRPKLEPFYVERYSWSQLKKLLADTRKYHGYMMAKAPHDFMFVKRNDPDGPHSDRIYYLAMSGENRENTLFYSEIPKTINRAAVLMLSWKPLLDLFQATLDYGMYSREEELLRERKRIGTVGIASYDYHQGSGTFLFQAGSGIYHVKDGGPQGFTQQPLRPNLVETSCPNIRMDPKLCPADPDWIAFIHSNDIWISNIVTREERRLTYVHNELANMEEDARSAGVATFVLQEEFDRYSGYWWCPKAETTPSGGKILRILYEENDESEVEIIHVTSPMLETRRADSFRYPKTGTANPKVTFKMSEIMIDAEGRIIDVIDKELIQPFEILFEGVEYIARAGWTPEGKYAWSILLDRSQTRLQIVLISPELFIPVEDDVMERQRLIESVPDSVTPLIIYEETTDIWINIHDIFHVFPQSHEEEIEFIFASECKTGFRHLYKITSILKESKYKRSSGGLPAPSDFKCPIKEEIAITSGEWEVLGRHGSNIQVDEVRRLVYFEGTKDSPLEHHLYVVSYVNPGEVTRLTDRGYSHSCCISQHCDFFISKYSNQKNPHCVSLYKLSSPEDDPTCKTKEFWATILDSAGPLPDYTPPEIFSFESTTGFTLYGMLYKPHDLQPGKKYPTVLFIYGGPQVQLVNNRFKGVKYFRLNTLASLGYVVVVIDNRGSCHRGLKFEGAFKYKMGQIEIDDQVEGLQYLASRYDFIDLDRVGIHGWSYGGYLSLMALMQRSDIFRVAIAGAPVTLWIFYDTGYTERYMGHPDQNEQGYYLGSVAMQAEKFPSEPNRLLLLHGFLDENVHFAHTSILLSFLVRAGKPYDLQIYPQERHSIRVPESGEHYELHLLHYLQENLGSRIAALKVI

For `Cc1ccccc1C[C@@H](N)CC(=O)N1[C@H](C#N)C[C@@H]2CCC[C@@H]21`, the IC50 entry was “Not Active” in data set [1] and 110 µM in data set [2] (read-out: IC50).
Turning to `Cc1ccccc1C[C@@H](N)CC(=O)N1C[C@@H](F)C[C@H]1C#N`, in data set [1], the IC50 result is “Not Active”.
Take `N#C[C@@H]1CCCN1C(=O)CNC12CC3CC(CC(O)(C3)C1)C2` [VILDAGLIPTIN]: the Activity in data set [3] worked out at 18.5 mM; in [4], 0.75 mM; in data set [5], 1.07 mEq/L; in data set [6] it was 22.2 mM. In addition, the result in data set [7] was inactive.
As to `N#C[C@@H]1C[C@@H]2CCC[C@@H]2N1C(=O)C[C@H](N)Cc1ccccc1`, the half-maximal inhibitory concentration (IC50) result is “Not Active” in [1], “Not Active” in data set [8], 108 µM in data set [9] and “Not Active” in [2].
`N#C[C@@H]1C[C@@H]2CCC[C@@H]2N1C(=O)C[C@H](N)Cc1cc(F)c(F)cc1F`: the Activity result in [10] is “Dose-dependent effect”; in data set [3], 19.7 mM; in data set [4], 0.85 mM; in data set [5] it was 1.43 mEq/L; in data set [6] it was 21.3 mM. Besides, the result in data set [7] was inactive. The Tmax in data set [11] and in data set [18] was 0.5 h throughout. Besides, the highest concentration (Cmax) in data set [12] is 509 ng/mL; in data set [19] it was 1120 ng/mL. Besides, the area under the curve AUC(0-t) is 2040 ng·h/mL in data set [13] and 4470 ng·h/mL in data set [20]. The values for the exposure (AUC) in data set [14] and in data set [21] were 2360 ng/mL.hr and 4974 ng·h/mL, respectively. The MRT in data set [15] was found to be 2.81 h; in [22] it was 2.71 h. In addition, the half-life in data set [16] is 2.74 h; in data set [23], 2.39 h. This compound also gave a F in data set [17] of 22.8%. Besides, the clearance in [24] was 33.5 mL/min/kg. Besides, the IC50 is over 40 µM in data set [25], 55.3 µM in [26], 2.25 µM in data set [27] and “Not Active” in data set [28].
`N#C[C@@H]1C[C@H](F)CN1C(=O)C[C@H](N)Cc1ccc(Cl)c(Cl)c1` registered an IC50 in [9] of 0.23 µM.
With `N#C[C@@H]1C[C@@H]2CCC[C@@H]2N1C(=O)C[C@H](N)Cc1ccc(F)cc1`, the half-maximal inhibitory concentration (IC50) in data set [2] (read-out: IC50) was 154 µM.
